Bioassay records deposited in PubChem by several laboratories.
Shown is part of a subset that was picked to be rich in hits.
Jurkat NFkB inh: lowers PMA/ionomycin-induced NF-kB signal in Jurkat cells; PMA/ionomycin-induced NF-kB luciferase reporter, luminescence; inhibition, % at 4 µM; 330,000 tested, 0.53% active; in the data active = inhibition above about 50%
CHOP inhibitor: CHOP inhibition in unfolded protein response | CHO-K1 CHOP-promoter luciferase, tunicamycin-induced, 15-18 h | inhibition, % at 10 µM | 220,000 tested, 3.8% active | AID 2732;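 active = compounds that reduced the stress-induced luciferase reporter signal by more than about 70% of percent inhibition, limit read from the data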
CHOP UPR activ: activators of apoptotic arm of unfolded protein response (CHOP); CHO-CHOP luciferase reporter, UPR activation, luminescence; percent of tunicamycin response over DMSO baseline; activation, % at 10 µM; 330,000 tested, 0.34% active;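 active = at 10 µM dose, activation of 40% or more, normalized to positive control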
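Test system: CHO-CHOP cells, stable luciferase reporter of PERK-eIF2a-CHOP signalling | Quantity: 500 CHO-CHOP cells per well | Buffer or medium: F12 plus 10% serum | Compound dosing: 10 µM single point, 0.5% DMSO | Schedule: 6 h compound treatment, 37 °C | Signal: Luciferase luminescence | Control set: Tunicamycin high control, DMSO low control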
XBP1 UPR activ: activators of adaptive arm of unfolded protein response (XBP1). CHO-XBP1 luciferase reporter, IRE1-XBP1 UPR activation, luminescence; percent of tunicamycin response, DMSO as zero. activation, % at 20 µM. 330,000 tested, 0.33% active. AID 463104;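 active = versus positive control, 20 µM dose yields 30% or more activation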
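Assay system: CHO-XBP1 luciferase reporter cells; Schedule: 6 h treatment, 37 °C; Detection: glow luminescence from Steady-Glo reagent; Benchmarks: high control tunicamycin 10 µg/mL final, low control DMSO vehicle only.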
697 NFkB inh: inhibitors of the PMA/ionomycin-induced NF-kB reporter in 697 B cells. inhibition, % at 4 µM. 697 B-cell NF-kB luciferase reporter, 16 h. 330,000 tested, 0.33% active; in the data active = inhibition above about 35%
A number is an active result; - = inactive; . = not tested or not shown.

SMILES	Jurkat NFkB inh	CHOP inhibitor	CHOP UPR activ	XBP1 UPR activ	697 NFkB inh
Cc1ccc(-c2nnc3ccc(SCC(=O)N4CCc5ccccc54)nn23)cc1	-	84.9	-	-	-
Cc1cc(C(=O)CS(=O)(=O)c2ccc(Cl)cc2)cc(C)c1O	-	.	-	-	-
N#C/C(=C\c1cccnc1)c1ccccc1[N+](=O)[O-]	-	.	-	-	-
Cc1ccc(S(=O)(=O)Cc2nnnn2-c2ccccc2)cc1	-	.	-	-	-
Cc1sc2ncnc(N3CCC(C(=O)Nc4nnc(SCc5ccccc5F)s4)CC3)c2c1C	-	.	-	-	-
Nc1cc(=O)[nH]c(SCC(=O)c2ccc(O)cc2O)n1	-	.	-	-	-
c1ccc(Nc2cccc(Nc3ccccc3)c2)cc1	-	74	-	-	-
CCOc1c(Br)ccc2c1sc1nc[nH]c(=O)c12	-	93.1	-	-	-
c1ccc(OCCOCCN2CCN(C(c3ccccc3)c3ccccc3)CC2)cc1	-	73	-	-	-
CCOC(=O)C1=C(C)N(C)C(C)=C(C(=O)OCC)C1c1ccc(Cl)cc1	-	79.6	-	-	-
O=C(Oc1cccc2cccnc12)c1cccc(N2C(=O)C3C4CCC(C4)C3C2=O)c1 (centres undefined)	-	84	-	-	-
Cc1ccc(NC(=O)CCn2cc(C(F)(F)F)ccc2=O)cc1	-	-	-	-	-
Cc1ccc(/C=C/C(=O)c2ccccc(=O)c2O)cc1C	.	70.8	.	.	.
Cc1ccc(S(=O)(=O)n2nc(C)c(Br)c2C)c(C)c1C	-	89	-	-	-
CCn1cc(/C=C(\NC(=O)c2ccccc2F)C(=O)NCCN2CCOCC2)c2ccccc21	-	.	-	-	-
COc1cc(OC)c2c(-c3cccc(-c4cccc(C)c4)c3)cc(=O)oc2c1	.	.	-	-	-
CCOC(=O)c1c(-c2ccc(C)o2)csc1NC(=O)CN(C)CC(=O)Nc1ccc(C)cc1	-	89	-	-	-
CSCCC(NS(=O)(=O)c1ccc(Cl)cc1)C(=O)OCC(=O)NC12CC3CC(CC(C3)C1)C2 (centres undefined)	-	74	-	-	-
Cc1ccc(Cn2nc3c(cc2=O)CCc2ccccc2-3)cc1	-	-	-	-	-
O=C(Oc1ccc(F)cc1)c1cccnc1	-	.	-	-	-
CC1(C)Cc2nc3oc4c(=O)n(CC(=O)Nc5ccc(Cl)cc5)cnc4c3cc2CO1	-	95.1	-	-	-
O=C(COC(=O)CNC(=O)C1CCCCC1)Nc1ccccc1OC(F)F	-	.	-	-	-
CC(=O)Nc1ccc(S(=O)(=O)N2CCC(C(=O)NCc3ccncc3)CC2)cc1	-	.	-	-	-
CC1=C(C(=O)Nc2cc(-c3cccc(F)c3)[nH]n2)C2(CCCCC2)OC1=O	-	82	-	-	-
Cc1cc2ncn(/N=C/c3ccc(-c4ccccc4)o3)c2cc1C	-	77.4	-	-	-
SMILES	Jurkat NFkB inh	CHOP inhibitor	CHOP UPR activ	XBP1 UPR activ	697 NFkB inh
Cc1nnc(C)n1/N=C/c1ccc(O)cc1	-	-	-	-	-
CC1=NN(c2nc(-c3ccc(C)cc3)cs2)C(=O)C1N=Nc1ccc(C(N)=O)cc1 (centres undefined)	.	106.7	.	.	.
Cc1ccccc1NC(=O)CSc1nc(=O)n(CCN2CCOCC2)c2c1CCCC2	-	.	-	-	-
Cc1cccc(-n2c(N)c(-c3nc4ccccc4n3C)c3nc4ccccc4nc32)c1	-	-	-	-	-
CCCOc1ccc(S(=O)(=O)NCc2ccc(OC)cc2)cc1	-	80.3	-	-	-
Cc1onc(NC(=O)NC(=O)c2c(Cl)cccc2Cl)c1Br	-	.	-	-	-
CCCCCOC(=O)c1ccc(NC(=O)c2ccco2)cc1	-	82	-	-	-
CCCCCCNC(=O)c1c(O)c2ccccc2[nH]c1=O	-	88	-	-	-
Clc1ccc(-n2ncc3c(NCc4ccccn4)ncnc32)cc1	-	-	-	-	-
Cc1c(F)cccc1NS(=O)(=O)c1ccc2c(c1)c(C)cc(=O)n2C	-	.	-	-	-
COc1cccc(OC)c1C(=O)Nc1ccc(C(=O)NCc2ccccc2)cc1	-	.	-	-	-
